Reference: ChEMBL document CHEMBL1154008, “Synthesis and in vitro activity of new tetrahydronaphtho[1,2-b]azepine derivatives against Trypanosoma cruzi and Leishmania chagasi parasites” (Bioorg Med Chem Lett, 2009)

Experiments:
Trypanosoma cruzi [1] = assay: Antiparasitic activity against Trypanosoma cruzi 320I04 epimastigotes […] after 72 hrs; type: functional, organism-based
In short: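 Free parasite forms (T. cruzi 320I04 epimastigotes; L. chagasi MHOM/BR/74/PP75 promastigotes) exposed to compounds for 72 h at 27 °C. IC50/IC90 taken as the concentrations giving 50% or 90% growth inhibition. Values are representative of one experiment out of three.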

Trypanosoma cruzi [2] = assay: Antiparasitic activity against Trypanosoma cruzi 320I04 intracellular amastigotes infected in african green monkey Vero cells after 72 hrs; type: functional, organism-based; conditions: 320I04, Vero
Leishmania chagasi = assay: Antiparasitic activity against Leishmania chagasi MHOM/BR/74/PP75 promastigotes infected in human THP1 cells after 72 hrs; conditions: MHOM/BR/74/PP75, THP-1, 72 h
[3] = Cytotoxicity against african green monkey Vero cells after 72 hrs by MTT assay; type: cell-based; conditions: chlorocebus sabaeus
In short: (§1)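 Vero or transformed THP-1 cells exposed to a 3-fold compound dilution series, in triplicate, for 72 h at 37 °C. Toxicity read by MTT reduction. CC50/CC90 taken as the concentrations killing 50% or 90% of cells. Values are representative of one experiment out of three.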

[4] = Cytotoxicity against human THP1 cells after 72 hrs by MTT assay; type: cell-based; conditions: THP-1 cells; in short: as §1
[5] = Selectivity index, ratio of CC50 for african green monkey Vero cells to IC50 for Trypanosoma cruzi 320I04 epimastigotes; type: functional
In short: (§2)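 SI calculated as Vero CC50 divided by T. cruzi IC50, or THP-1 CC50 divided by L. chagasi IC50. Both values come from 72 h exposures: parasites at 27 °C, mammalian cells at 37 °C with MTT read-out.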

[6] = Selectivity index, ratio of CC50 for african green monkey Vero cells to IC50 for Trypanosoma cruzi 320I04 intracellular amastigotes; type: functional
[7] = Selectivity index, ratio of CC50 for human THP1 cells to IC50 for Leishmania chagasi MHOM/BR/74/PP75 promastigotes; type: functional, THP-1; in short: as §2

Structure (SMILES)	IC50 (Trypanosoma cruzi [1]) [µM]	IC90 (Trypanosoma cruzi [1]) [µM]	IC50 (Trypanosoma cruzi [2]) [µM]	IC90 (Trypanosoma cruzi [2]) [µM]	IC50 (Leishmania chagasi) [µM]	IC90 (Leishmania chagasi) [µM]	CC50 at 72 h [3] [µM]	CC90 at 72 h [3] [µM]	CC50 at 72 h [4] [µM]	CC90 at 72 h [4] [µM]	Ratio CC50/IC50 [5]	Ratio CC50/IC50 [6]	Ratio CC50/IC50 [7]
O=[N+]([O-])c1ccccc1[C@@H]1C[C@@H]2Cc3ccc4ccccc4c3N1O2	1.4	29.3	> 100	> 100	40.9	209	40.2	> 300	> 300	> 300	28.7	<0.4	>7.3
O[C@@H]1Cc2ccc3ccccc3c2N[C@H](c2ccccc2Cl)C1	0.5	11	10.6	> 30	30.6	64.6	96.5	> 250	66.1	> 300	193	9.1	2.2
O[C@@H]1Cc2ccc3ccccc3c2N[C@H](c2ccc(F)cc2)C1	1.1	11.6	14.8	> 30	21	120	100	> 250	81.9	> 250	91.4	6.8	3.9
O[C@@H]1Cc2ccc3ccccc3c2N[C@H](c2ccc(Cl)cc2Cl)C1	1	19.4	> 30	> 30	11	28.2	45.4	> 200	79.4	92.7	45.4	<1.5	7.2
O[C@@H]1Cc2ccc3ccccc3c2N[C@H](c2ccc(Cl)cc2)C1	3.2	24.8	> 100	> 100	25.9	52.9	95	> 250	36.2	122	29.7	<1	1.4
O[C@@H]1Cc2ccc3ccccc3c2N[C@H](c2cccc(Cl)c2)C1	1.4	54.9	23.4	> 30	6	67.3	30.7	> 200	43.2	177	21.9	1.3	7.2
O[C@@H]1Cc2ccc3ccccc3c2N[C@H](c2ccccc2)C1	5.7	35.1	19.3	> 30	46	67.1	108	> 268	102	> 300	18.9	5.6	2.2
Brc1ccc([C@@H]2C[C@@H]3Cc4ccc5ccccc5c4N2O3)cc1	11.4	176	> 100	> 100	73.4	> 250	> 250	> 250	> 250	> 250	21.9	–	>3.4
C[C@@H]1[C@H](O)[C@@H](C)/C=C/C=C/C=C/C=C/C=C/C=C/C=C/[C@H](O[C@@H]2O[C@H](C)[C@@H](O)[C@H](N)[C@@H]2O)C[C@@H]2O[C@](O)(C[C@@H](O)C[C@@H](O)[C@H](O)CC[C@@H](O)C[C@@H](O)CC(=O)O[C@H]1C)C[C@H](O)[C@H]2C(=O)O [AMPHOTERICIN B]	–	–	–	–	0.01	0.03	–	–	0.17	0.18	–	–	17
CC1CS(=O)(=O)CCN1/N=C/c1ccc([N+](=O)[O-])o1 (stereo not drawn) [NIFURTIMOX]	4.8	17	–	11	–	–	114	> 300	–	–	–	–	–
